The values below come from ChEMBL document CHEMBL3758073, “Synthesis and Biochemical Evaluation of 3-Phenoxy-1,4-diarylazetidin-2-ones as Tubulin-Targeting Antitumor Agents” (J Med Chem, 2016).

Each structure is given as a SMILES string. Calls of active or inactive are those of the source.

The target in one data set is Tubulin (Homo sapiens) (UniProt P68371+Q9H4B7+P0DPH7+P68366+Q13509+Q71U36+P04350+Q3ZCM7+P07437+P68363+Q9BQE3+Q6PEY2+Q13885+Q9BVA1+Q9BUF5). Put plainly: Inhibition of tubulin polymerization in human MCF7 cells assessed as induction of microtubules bundles formation at 1 uM incubated for 16 hrs by FITC-DAPI staining based confocal microscopic analysis. It is filed as cell-based.

Data set [1] concerns MCF7. The experiment in a line: Binding affinity to beta-Tubulin in human MCF7 cells assessed as inhibition of protein-EBI adduct formation at Cys239 and Cys354 at 10 uM pre-incubated for 2 hrs followed by EBI addition after 1.5 hrs by Western blot analysis. Type of data set: cell-based. A digest of the protocol:
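MCF-7 seeded at 5×10^4 cells/well and incubated overnight. Treated 2 h with test agent at 10 μM or with vehicle (0.1% v/v ethanol), then with N,N'-ethylene-bis(iodoacetamide) for a further 1.5 h. Cells washed in ice-cold PBS and lysed in Laemmli buffer. SDS-PAGE, PVDF transfer and β-tubulin immunoblot to detect the faster-migrating β-tubulin–EBI adduct. Three independent experiments.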
For orientation: In western blotting, separated proteins are transferred to a membrane and probed.

Data set [2] has as its system MCF7. The experiment in a line: Antiproliferative activity against human MCF7 cells assessed as cell viability pre-incubated for 24 hrs with CO2 followed by compound addition after 72 hrs by MTT assay. Type of data set: functional, cell-based. Summed up: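 MCF-7 grown in Eagle's MEM with 10% FBS, 2 mM L-glutamine, penicillin/streptomycin and 1% non-essential amino acids. Cells seeded at 2.5 x 10⁴ cells/mL, 24 h at 37 °C, then dosed from ethanol stocks over 1 nM–100 µM (vehicle 1% v/v ethanol) for 72 h. MTT at 1 mg/mL final, 2 h in the dark, DMSO solubilisation. Viability set against untreated controls; IC50 is the mean of three experiments in triplicate.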
A general note: Tetrazolium dyes change colour on reduction, which living cells bring about.

The subject of data set [3] is MCF7. The experiment in a line: Cytotoxicity against human MCF7 cells assessed as induction of cell death at 10 uM after 72 hrs by LDH assay. It is filed as cell-based. Particulars: mcf7, 72 h. A digest of the protocol: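 Cell death in MCF-7 measured by LDH release. Seeding and dosing as for the MTT assay; after 72 h, lysis solution added to blank wells for 1 h to give 100% death. Supernatant mixed with substrate (INT to formazan) for 30 min at rt in the dark, then stopped and read at 490 nm. Percentage cell death reported at 10 μM; assays in triplicate.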

Another data set deals with Tubulin (Sus scrofa) (UniProt P02554+P02550). Put plainly: Inhibition of porcine tubulin polymerization assessed as inhibition of tubulin assembly Vmax rate at 10 uM by spectrophotometric analysis. Type of data set: protein assay. Summed up:
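Tubulin polymerisation kit (>97% pure porcine tubulin, OD-based). Tubulin plus GTP at 37 °C with test agent at 10 μM final; 1% v/v ethanol as vehicle. A340 read every 30 s for 60 min at 37 °C. Fold change in Vmax calculated relative to vehicle; mean of three separate experiments.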

Data set [4] is described as follows: Half life of the compound in pH 4 after 3 to 24 hrs by HPLC. It is filed as physicochemical. Summed up:
(§1)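 10 mg compound was dissolved in 10 ml mobile phase as stock. 200 µL stock was diluted into 9.8 mL phosphate buffer (pH 4, 7.4 or 9, British Pharmacopeia 2010) and injected immediately. Samples were analysed at t=0, then every 3 h to 24 h, by reverse-phase C8 HPLC: acetonitrile:water 50:50, 1 ml/min, 254 nm detection. Half-life was derived from these runs.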

Data set [5] in a line: Half life of the compound in pH 7.4 after 3 to 24 hrs by HPLC. Type of data set: physicochemical. A digest of the protocol: as §1
Data set [6] can be described thus: Half life of the compound in pH 9 after 3 to 24 hrs by HPLC. Type of data set: physicochemical. Summed up:
as §1

Data set [7] relates to MCF7. Put plainly: Induction of apoptosis in human MCF7 cells assessed as accumulation at sub-G0/G1 level at 100 nM after 72 hrs by propidium iodide staining based flow cytometric analysis (reference value: 4%). Type of data set: functional. A general note: A flow cytometer gives signals particle by particle.
Data set [8] in a line: Antiproliferative activity against human MDA-MB-321 cells assessed as cell viability after 72 hrs by MTT assay. It is filed as functional, cell-based. A digest of the protocol: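 MDA-MB-231 cells kept in DMEM with 10% FBS, 2 mM L-glutamine and penicillin/streptomycin. Seeded at 2.5 x 10⁴ cells/mL, 24 h at 37 °C, then exposed for 72 h to 1 nM–100 µM from ethanol stocks (1% v/v ethanol vehicle). MTT added at 1 mg/mL final for 2 h in the dark, DMSO solubilisation, absorbance read, viability relative to untreated controls.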

The nature of data set [9]: Antitumor activity against human UACC62 cells xenografted in athymic nude mouse assessed as reduction in tumor cell growth at 37.5 mg/kg, ip by hollow fiber assay. It is filed as functional. Particulars: UACC-62, ip, read-out: TGI.
The nature of data set [10]: Antiproliferative activity against human NCI60 cells by SRB assay. Type of data set: functional. A digest of the protocol:
(§2)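 NCI panel of 56 cell lines (MCF-7 included), run after an initial single-dose 10 μM screen. Five-dose testing used a sulphorhodamine B protein-staining read-out. GI50 (50% growth inhibition) and LC50 (50% lethal concentration) were derived for each line, and a mean GI50 was taken across the panel.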

The subject of data set [11] is MCF7. The experiment in a line: Inhibition of tubulin polymerization in human MCF7 cells assessed as loss of microtubules formation at 100 nM incubated for 16 hrs by FITC-DAPI staining based confocal microscopic analysis. Type of data set: functional, cell-based. A digest of the protocol: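 MCF-7 seeded at 1×10^5 cells/ml on chamber glass slides and treated 16 h with paclitaxel (1 μM), test agent (100 nM) or vehicle (1% v/v ethanol). Fixed 20 min in 4% paraformaldehyde, permeabilised in 0.5% Triton X-100, blocked in 5% BSA. Stained with anti-α-tubulin–FITC (DM1A, 1:100, 2 h rt) and Alexa Fluor 488, DAPI counterstain. Imaged by confocal microscopy; three independent occasions.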

In data set [12] the test system is MCF7. The experiment in a line: Induction of apoptosis in human MCF7 cells assessed as accumulation at sub-G0/G1 level at 50 nM after 72 hrs by propidium iodide staining based flow cytometric analysis (reference value: 4%). It is filed as functional.
The test system of data set [13] is MCF7. Put plainly: Induction of cell cycle arrest in human MCF7 cells assessed as accumulation at G2/M phase at 50 nM after 48 hrs by propidium iodide staining based flow cytometric analysis (reference value: 25%). It is filed as functional.
Data set [14] has as its system MCF7. Put plainly: Induction of cell cycle arrest in human MCF7 cells assessed as accumulation at G2/M phase at 50 nM after 24 hrs by propidium iodide staining based flow cytometric analysis (reference value: 25%). It is filed as functional.
For data set [15], the system named is MCF7. Put plainly: Antiproliferative activity against human MCF7 cells by SRB assay. Type of data set: functional. Summed up:
as §2

A short description of data set [16]: Toxicity in ip dosed athymic nude mouse. It is filed as organism-based. Particulars: in vivo.

Tubulin (Sus scrofa), sequence (P02550 whole entry, looked up): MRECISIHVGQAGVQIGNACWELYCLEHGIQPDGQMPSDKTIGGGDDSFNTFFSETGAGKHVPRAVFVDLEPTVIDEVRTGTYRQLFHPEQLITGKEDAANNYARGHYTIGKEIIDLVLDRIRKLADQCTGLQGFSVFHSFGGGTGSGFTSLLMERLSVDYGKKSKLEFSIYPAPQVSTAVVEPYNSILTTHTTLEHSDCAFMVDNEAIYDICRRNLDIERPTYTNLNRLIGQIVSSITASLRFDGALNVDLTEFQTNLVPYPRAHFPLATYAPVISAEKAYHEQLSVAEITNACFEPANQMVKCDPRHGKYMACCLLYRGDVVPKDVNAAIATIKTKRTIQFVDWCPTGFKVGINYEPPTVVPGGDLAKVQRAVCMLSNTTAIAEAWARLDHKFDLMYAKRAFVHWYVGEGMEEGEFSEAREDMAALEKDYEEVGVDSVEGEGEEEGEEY
Tubulin (Sus scrofa), sequence (P02554 whole entry, looked up): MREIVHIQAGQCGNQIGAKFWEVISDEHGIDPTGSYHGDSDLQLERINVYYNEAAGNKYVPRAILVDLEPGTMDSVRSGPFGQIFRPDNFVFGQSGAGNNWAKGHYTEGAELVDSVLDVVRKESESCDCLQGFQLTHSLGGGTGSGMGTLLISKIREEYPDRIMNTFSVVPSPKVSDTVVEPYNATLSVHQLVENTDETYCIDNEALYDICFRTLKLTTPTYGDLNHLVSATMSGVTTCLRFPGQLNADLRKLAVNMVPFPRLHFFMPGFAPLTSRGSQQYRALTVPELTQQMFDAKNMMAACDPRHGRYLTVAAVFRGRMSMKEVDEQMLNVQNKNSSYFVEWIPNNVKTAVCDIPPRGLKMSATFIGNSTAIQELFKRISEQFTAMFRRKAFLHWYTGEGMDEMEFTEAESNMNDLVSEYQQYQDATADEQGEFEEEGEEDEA

Regarding `CC(=O)O[C@H]1C(=O)[C@@]2(C)[C@H]([C@H](OC(=O)c3ccccc3)[C@]3(O)C[C@H](OC(=O)[C@H](O)[C@@H](NC(=O)c4ccccc4)c4ccccc4)C(C)=C1C3(C)C)[C@]1(OC(C)=O)CO[C@@H]1C[C@@H]2O`, the inhibition entry on Tubulin (Homo sapiens) was “Active”.
In the case of `COc1cc2c(c(OC)c1OC)-c1ccc(OC)c(=O)cc1[C@@H](NC(C)=O)CC2`, the outcome in the data set with MCF7 [1] was Active.
As a reminder, the IC50 is the midpoint of a concentration-inhibition curve. As to `COc1ccc([C@@H]2[C@H](Oc3cc(OC)c(OC)c(OC)c3)C(=O)N2c2cc(OC)c(OC)c(OC)c2)cc1O` (relative stereo), in the data set with MCF7 [2], the IC50 amounted to 33 µM. In addition, the Activity in the data set with MCF7 [3] came to 10.9%.
Broadly, the half-life is the time needed for the level to fall by half in the phase considered. In the case of `COc1ccc([C@@H]2[C@@H](Oc3ccccc3)C(=O)N2c2cc(OC)c(OC)c(OC)c2)cc1O` (relative stereo), the half-inhibitory concentration (IC50) in the data set on MCF7 [2] was found to be 0.038 µM. The results for the Activity in the data set on MCF7 [3] and with MCF7 [7] were 29% and 34%, respectively. Besides, on Tubulin (Sus scrofa), the fold change (FC) turned out to be 3.2. In addition, the half-life in data set [4] is 12 h; in data set [5], 8 h; in data set [6], 11 h.
For the compound `COc1cc(N2C(=O)[C@@H](Oc3ccccc3)[C@H]2c2cc(N)c(OC)c(O)c2)cc(OC)c1OC` (relative stereo), the 50% inhibitory concentration (IC50) in the data set with MCF7 [2] amounted to 8.8 µM. Further, the Activity in the data set on MCF7 [3] turned out to be 14%.
Turning to `COc1ccc([C@@H]2[C@H](Oc3ccccc3)C(=S)N2c2cc(OC)c(OC)c(OC)c2)cc1O` (relative stereo), in the data set with MCF7 [2], the IC50 was determined as 7.5 µM. The Activity with MCF7 [3] stood at 4.8%.
As usually defined, the GI50 is the concentration giving 50% growth inhibition. In the case of `COc1ccc([C@@H]2[C@@H](Oc3ccccc3)C(=O)N2c2cc(OC)c(OC)c(OC)c2)cc1N` (relative stereo), the results for the concentration for half-maximal inhibition (IC50) (in data set [8]; in the data set on MCF7 [2]) were 0.015 µM and 0.013 µM, respectively. The inhibition in vivo at 37.5 mg/kg in data set [9] was found to be 50%. Further, the Activity with MCF7 [3] is recorded as 10.2%; with MCF7 [12] it was 35%; in the data set with MCF7 [13], 73%; with MCF7 [14], 57%. The GI50 in data set [10] was 0.0224 µM; in the data set on MCF7 [15], less than 0.01 µM. Further, the inhibition result with MCF7 [11] was “Active”. In addition, at Tubulin (Sus scrofa), the fold change (FC) stood at 1.8. In addition, the half-life was 18 h in data set [4], more than 24 h in data set [5] and 18 h in data set [6]. Further, in the data set on MCF7 [1], the result was Active. This compound also came in with an MTD in [16] of 100 mg/kg.
For the compound `COc1cc(N2C(=O)[C@@H](Oc3ccccc3)[C@H]2c2ccc(N(C)C)cc2)cc(OC)c1OC` (relative stereo), the IC50 with MCF7 [2] was 31 µM. In addition, in the data set with MCF7 [3], the Activity turned out to be 5.9%. On Tubulin (Sus scrofa), the fold change (FC) is 0.
As to `COc1cc(N2C(=O)[C@@H](Oc3ccccc3)[C@H]2c2ccc(N)cc2)cc(OC)c1OC` (relative stereo), the IC50 in the data set with MCF7 [2] was 160 µM. In the data set with MCF7 [3], the Activity was 14.7%.
For `COc1cc(N2C(=O)[C@@H](Oc3ccccc3)[C@H]2c2cccc(N)c2)cc(OC)c1OC` (relative stereo), in that order: 17 µM and 48%.
On to `COc1cc(N2C(=O)[C@H](Oc3ccccc3)[C@H]2c2ccc(C#N)cc2)cc(OC)c1OC` (relative stereo), for which the half-inhibitory concentration (IC50) in the data set with MCF7 [2] was 168 µM. In addition, the Activity in the data set on MCF7 [3] worked out at 2.1%. Also, the fold change (FC) at Tubulin (Sus scrofa) is 0.
As for `COc1ccc([C@@H]2[C@H](Oc3ccccc3)C(=O)N2c2cc(OC)c(OC)c(OC)c2)cc1OC(=O)CCCc1ccc(N(CCCl)CCCl)cc1` (relative stereo), the IC50 in the data set on MCF7 [2] came to 0.41 µM. Also, the Activity with MCF7 [3] is reported as 8%.
Regarding `COc1ccc([C@@H]2[C@H](Oc3ccccc3)C(=O)N2c2cc(OC)c(OC)c(OC)c2)c(N)c1O` (relative stereo), the IC50 with MCF7 [2] is 19 µM. Besides, the Activity in the data set with MCF7 [3] amounted to 52%.
`COc1ccc([C@@H]2[C@H](Oc3ccccc3)C(=O)N2c2cc(OC)c(OC)c(OC)c2)cc1O` (relative stereo): in the data set on MCF7 [2], the half-inhibitory concentration (IC50) was 0.383 µM. Besides, the Activity in the data set on MCF7 [3] is recorded as 2.8%. In addition, the GI50 came out at 1.45 µM in data set [10] and 0.36 µM in the data set on MCF7 [15]. The fold change (FC) at Tubulin (Sus scrofa) was determined as 1.1.
For `COc1ccc([C@@H]2[C@H](Oc3ccccc3)C(=O)N2c2cc(OC)c(OC)c(OC)c2)cc1NC(=O)CCCc1ccc(N(CCCl)CCCl)cc1` (relative stereo), in the data set on MCF7 [2], the half-inhibitory concentration (IC50) is 145 µM. Also, the Activity in the data set on MCF7 [3] was determined as 3.2%.
For `COc1cc(N)c([C@@H]2[C@H](Oc3ccccc3)C(=O)N2c2cc(OC)c(OC)c(OC)c2)cc1O` (relative stereo) the same measures were 20 µM and 70%.
For `O=C(O)CCCc1ccc(N(CCCl)CCCl)cc1` [CHLORAMBUCIL], in that order: 97 µM and 8%.
`COc1ccc(/C=C\c2cc(OC)c(OC)c(OC)c2)cc1O` [COMBRETASTATIN A4]: the concentration for half-maximal inhibition (IC50) in the data set on MCF7 [2] came out at 0.0039 µM. Moreover, the Activity with MCF7 [3] is given as 5.5%. The inhibition result in the data set with MCF7 [11] was “Active”. For the same compound, the fold change (FC) on Tubulin (Sus scrofa) turned out to be 6. Moreover, the result in the data set with MCF7 [1] was Active.
